According to PMC3018684 (Free radical research, 2010):

Tests used:
[1] = test system: NF-κB; details: GSH 1 mM with CF sputum sol-phase 10 μl/ml, HBE1 cells
[2] = target: purified human MPO (Homo sapiens, UniProt P05164); assay: Inhibition kinetics of MPO-dependent TMB oxidation by thiol antioxidants; type: biochemical; details: for mode of inhibition of MPO-catalyzed oxidation of TMB: double reciprocal plots 1/V vs 1/[TMB]
Method in brief: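 Purified human MPO (1.5 nM) incubated with test thiol at 0.1–1 μM. Activity measured as initial rate of TMB oxidation, with TMB varied from 20 to 180 μM. Data plotted as double reciprocal 1/V vs 1/[TMB] (Lineweaver-Burk) for each inhibitor level. Slopes of these lines replotted against inhibitor concentration to derive Ki.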

[3] = cited from earlier work
[4] = test system: MPO in CF sputum; type: biochemical, human; details: extrapolated from IC50 in about 2000-fold diluted sputum (Fig 4)
[5] = pH 7.4; cited from earlier work
[6] = Ex vivo scavenging of N-chloramines in CF sputum sol-phase; parameters: species or system human; details: 2 μM antioxidant, 25 μl CF sputum sol-phase, 30 min
[7] = CF patients, 300/450 mg three times daily for 14 days; cited from earlier work
[8] = test system: MPO compound I and II; details: cited from earlier work; for rate constant k of reaction with compound I and II of MPO: both compound I and II
[9] = test system: ground state ferric MPO; details: cited from earlier work
[10] = inhalation in CF patients, secondary to acidic nature; no reference given; cited from earlier work
[11] = oral 0.6–1.0 g three times daily for 4 weeks; cited from earlier work
[12] = no reference given; cited from earlier work

Chain of purified human MPO (P05164 279-745 limits assumed): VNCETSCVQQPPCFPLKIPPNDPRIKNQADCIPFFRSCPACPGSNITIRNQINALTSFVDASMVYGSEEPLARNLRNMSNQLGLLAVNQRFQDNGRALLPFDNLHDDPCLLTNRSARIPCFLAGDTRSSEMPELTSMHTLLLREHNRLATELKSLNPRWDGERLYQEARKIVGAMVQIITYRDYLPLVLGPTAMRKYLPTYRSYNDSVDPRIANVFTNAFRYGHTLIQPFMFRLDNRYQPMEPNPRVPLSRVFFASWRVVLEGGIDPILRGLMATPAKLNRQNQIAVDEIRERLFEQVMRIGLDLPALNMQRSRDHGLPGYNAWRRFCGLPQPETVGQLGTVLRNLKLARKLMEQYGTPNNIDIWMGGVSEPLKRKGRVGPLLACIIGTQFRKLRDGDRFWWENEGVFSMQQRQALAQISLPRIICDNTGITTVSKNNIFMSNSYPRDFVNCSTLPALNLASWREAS
Chain of purified human MPO (P05164 165-273 limits assumed): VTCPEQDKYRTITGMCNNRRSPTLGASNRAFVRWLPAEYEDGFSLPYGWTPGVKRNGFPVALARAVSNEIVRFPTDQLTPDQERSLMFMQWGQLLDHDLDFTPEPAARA

For N[C@@H](CCC(=O)N[C@@H](CS)C(=O)NCC(=O)O)C(=O)O [GSH, glutathione], the “p65 nuclear translocation induced by CF sputum (sol-phase)” value [1] was “inhibit p65 nuclear translocation”, the Ki [2] was 0.08 µM and the “mode of inhibition of MPO-catalyzed oxidation of TMB” value [2] was “competitive”. The “rate constant k of reaction with taurine chloramine” value [3] was 115 ± 14 M⁻¹ s⁻¹, the “respiratory tract lining fluid concentration required to inhibit MPO in the CF airway” value [4] was 1 to 50 mM and the “second-order rate constant for reaction with H2O2” value [5] was 0.87 M⁻¹ s⁻¹. The “lowering of N-chloramine levels” value [6] was 62 ± 11%, the “lung function after aerosolized GSH” value [7] was “improved lung function” and the “rate constant k of reaction with compound I and II of MPO” value [8] was 10^1–10^2 M^−1s^−1.
In the case of OO [H2O2], the “rate constant k of reaction with ground state ferric MPO” value [9] is given as 2.6e+07 M⁻¹ s⁻¹.
For CC(=O)N[C@@H](CS)C(=O)O [NAC, N-acetylcysteine], the “mode of inhibition of MPO-catalyzed oxidation of TMB” value [2] is listed as “non-competitive”, the “rate constant k of reaction with taurine chloramine” value [3] is listed as 46 ± 7 M⁻¹ s⁻¹ and the “reactivity with taurine chloramine relative to GSH (times less reactive)” value [3] is listed as “approx. 2.5”. The “respiratory tract lining fluid concentration required to inhibit MPO in the CF airway” value [4] was 1 to 50 mM, the “second-order rate constant for reaction with H2O2” value [5] was 0.16 M⁻¹ s⁻¹ and the “lowering of N-chloramine levels” value [6] was 80 ± 11%. For the same molecule, the “side effects on inhalation” value [10] was “can induce bronchospasm”, the “rate constant k of reaction with compound I and II of MPO” value [8] was 10^1–10^2 M^−1s^−1 and the “lung function, as assessed by FEV1” value [11] was “no improvement in lung function”. For the same molecule, the “neutrophil GSH content” value [11] was “increased neutrophil GSH content”, the “neutrophil influx in CF airways” value [11] was “decreased neutrophil influx in CF airways” and the “sputum IL-8 levels” value [11] was “decreased sputum IL-8 levels”. For the same molecule, the sputum elastase activity [11] was “decreased sputum elastase activity” and the pKa [12] was 2.2.
In the case of Cc1cc(-c2cc(C)c(N)c(C)c2)cc(C)c1N [TMB, 3, 3′, 5, 5′-tetramethylbenzidine], the “rate constant of reaction with MPO compound I” value [8] is listed as 3.6e+06 M⁻¹ s⁻¹ and the “rate constant of reaction with MPO compound II” value [8] is listed as 940000 M⁻¹ s⁻¹.
